Experiments:
Format in all cases: functional
CCRF-CEM = assay: Cytotoxicity against human CCRF-CEM cells after 48 hrs by SRB assay
Procedure, shortened: (§1)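 NCI-60 human tumour cell panel screen, second stage, run by the NCI Developmental Therapeutics Program. Compounds were tested at five concentrations (0.01, 0.1, 1, 10 and 100 μM). Percentage growth was plotted against log10 concentration for each cell line. GI50, TGI and LC50 were taken from these dose-response curves.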

HL-60(TB) = assay: Cytotoxicity against human HL-60(TB) cells after 48 hrs by SRB assay; settings: HL-60, 48 h
Procedure, shortened: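 NCI Developmental Therapeutics Program 60-cell-line screen, second stage: cells exposed to five concentrations (0.01, 0.1, 1, 10 and 100 μM). Growth is plotted against log10 concentration for each line, and GI50, TGI and LC50 are read from the dose-response curves.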

HOP-92 = assay: Cytotoxicity against human HOP92 cells after 48 hrs by SRB assay; settings: HOP-92, 48 h; procedure, shortened: as §1
NCI-H460 = assay: Cytotoxicity against human NCI-H460 cells after 48 hrs by SRB assay; settings: NCI-H460, 48 h
Procedure, shortened: (§2)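 Second-stage NCI-60 panel run by the NCI Developmental Therapeutics Program, covering nine tumour subpanels. Five concentrations were tested: 0.01, 0.1, 1, 10 and 100 μM. Percentage growth at each level was plotted against log10 drug concentration. GI50, TGI and LC50 were read from these dose-response curves. Subpanel MID values were divided into the full-panel MID to give selectivity ratios.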

HCT-116 = assay: Cytotoxicity against human HCT116 cells after 48 hrs by SRB assay; settings: HCT-116, 48 h; procedure, shortened: as §1
HCT-15 = assay: Cytotoxicity against human HCT15 cells after 48 hrs by SRB assay; settings: HCT-15, 48 h; procedure, shortened: as §1
SW-620 = assay: Cytotoxicity against human SW620 cells after 48 hrs by SRB assay; settings: SW-620, 48 h
Procedure, shortened: (§3)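 NCI-60 five-dose study run by NCI DTP at 0.01, 0.1, 1, 10 and 100 µM. Percentage growth at each level was plotted against log10 concentration for each line, and GI50, TGI and LC50 were read from the dose-response curves.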

SF-539 = assay: Cytotoxicity against human SF539 cells after 48 hrs by SRB assay; settings: SF-539, 48 h; procedure, shortened: as §2
SNB-19 = assay: Cytotoxicity against human SNB19 cells after 48 hrs by SRB assay; settings: SNB-19, 48 h; procedure, shortened: as §2
M14 = assay: Cytotoxicity against human M14 cells after 48 hrs by SRB assay; settings: M14, 48 h; procedure, shortened: as §1
MDA-MB-435 = assay: Cytotoxicity against human MDA-MB-435 cells after 48 hrs by SRB assay; settings: MDA-MB-435, 48 h; procedure, shortened: as §2
SK-MEL-2 = assay: Cytotoxicity against human SK-MEL-2 cells after 48 hrs by SRB assay; settings: SK-MEL-2, 48 h; procedure, shortened: as §2
SK-MEL-5 = assay: Cytotoxicity against human SK-MEL-5 cells after 48 hrs by SRB assay; settings: SK-MEL-5, 48 h; procedure, shortened: as §2
OVCAR-3 = assay: Cytotoxicity against human OVCAR3 cells after 48 hrs by SRB assay; settings: OVCAR-3, 48 h; procedure, shortened: as §2
OVCAR-4 = assay: Cytotoxicity against human OVCAR4 cells after 48 hrs by SRB assay; settings: OVCAR-4, 48 h; procedure, shortened: as §2
OVCAR-5 = assay: Cytotoxicity against human OVCAR5 cells after 48 hrs by SRB assay; settings: OVCAR-5, 48 h; procedure, shortened: as §2
OVCAR-8 = assay: Cytotoxicity against human OVCAR8 cells after 48 hrs by SRB assay; settings: OVCAR-8, 48 h; procedure, shortened: as §2
NCI/ADR-RES = assay: Cytotoxicity against human NCI/ADR-RES cells after 48 hrs by SRB assay; procedure, shortened: as §2
CAKI-1 = assay: Cytotoxicity against human Caki1 cells after 48 hrs by SRB assay; settings: CAKI-1, 48 h; procedure, shortened: as §1
TK-10 = assay: Cytotoxicity against human TK10 cells after 48 hrs by SRB assay; settings: TK-10, 48 h; procedure, shortened: as §3
MDA-MB-231 = assay: Cytotoxicity against human MDA-MB-231 cells after 48 hrs by SRB assay; settings: MDA-MB-231, 48 h; procedure, shortened: as §2
BT-549 = assay: Cytotoxicity against human BT549 cells after 48 hrs by SRB assay; settings: BT-549, 48 h; procedure, shortened: as §1
MDA-MB-468 = assay: Cytotoxicity against human MDA-MB-468 cells after 48 hrs by SRB assay; settings: MDA-MB-468, 48 h; procedure, shortened: as §2
[1] = Cytotoxicity against human leukemia cells assessed as growth inhibition after 48 hrs by SRB assay; settings: Leukemia cell
Procedure, shortened: (§4)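 Values come from the NCI-60 five-dose panel (0.01–100 µM). The subpanel MID is the mean GI50 over the lines of that tumour subpanel. The selectivity ratio is the full-panel MID divided by the subpanel MID; 3–6 is rated moderate and >6 high.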

[2] = Cytotoxicity against human non-small cell lung cancer cells assessed as growth inhibition after 48 hrs by SRB assay; settings: Cancer cell lines; procedure, shortened: as §4
[3] = Cytotoxicity against human ovarian cancer cells assessed as growth inhibition after 48 hrs by SRB assay; settings: Cancer cell lines; procedure, shortened: as §4
[4] = Cytotoxicity against human renal cancer cells assessed as growth inhibition after 48 hrs by SRB assay; settings: Cancer cell lines; procedure, shortened: as §4
[5] = Cytotoxicity against human prostate cancer cells assessed as growth inhibition after 48 hrs by SRB assay; settings: Cancer cell lines; procedure, shortened: as §4
[6] = Cytotoxicity against human breast cancer cells assessed as growth inhibition after 48 hrs by SRB assay; settings: Cancer cell lines; procedure, shortened: as §4
[7] = read-out: LC50 (the source's name)

Question: For CC(C)Sc1cc2c(c3nsnc13)C(=O)c1ccccc1C2=O, which LC50 (CCRF-CEM) is on record?
Answer: > 100000 nM

Question: And the TGI (CCRF-CEM)?
Answer: 580 nM

Question: What about the GI50 (HL-60(TB)) of the same molecule?
Answer: 230 nM

Question: And the LC50 (HL-60(TB))?
Answer: 40800 nM

Question: What about the TGI (HL-60(TB)) of the same molecule?
Answer: 617 nM

Question: And the GI50 (HOP-92)?
Answer: 320 nM

Question: And the LC50 (concentration giving 50% net cell kill) (HOP-92)?
Answer: 14500 nM

Question: What about the TGI (HOP-92) of the same molecule?
Answer: 2180 nM

Question: And the GI50 (NCI-H460)?
Answer: 2020 nM

Question: What about the LC50 (concentration killing 50% of cells) (NCI-H460) of the same molecule?
Answer: 40500 nM

Question: What about the TGI (NCI-H460) of the same molecule?
Answer: 8330 nM

Question: What about the GI50 (HCT-116) of the same molecule?
Answer: 290 nM

Question: What about the TGI (HCT-116) of the same molecule?
Answer: 1010 nM

Question: And the CC50 (HCT-116; [7])?
Answer: 4220 nM

Question: What about the GI50 (HCT-15) of the same molecule?
Answer: 1690 nM

Question: What about the LC50 (HCT-15) of the same molecule?
Answer: 40400 nM

Question: What about the TGI (HCT-15) of the same molecule?
Answer: 6910 nM

Question: What about the GI50 (SW-620) of the same molecule?
Answer: 430 nM

Question: What about the LC50 (50% lethal concentration) (SW-620) of the same molecule?
Answer: 11700 nM

Question: And the TGI (SW-620)?
Answer: 2210 nM

Question: And the GI50 (SF-539)?
Answer: 1730 nM

Question: What about the LC50 (SF-539) of the same molecule?
Answer: 7140 nM

Question: And the TGI (SF-539)?
Answer: 3510 nM

Question: What about the GI50 (SNB-19) of the same molecule?
Answer: 3320 nM

Question: What about the LC50 (SNB-19) of the same molecule?
Answer: 36300 nM

Question: What about the TGI (SNB-19) of the same molecule?
Answer: 13100 nM

Question: And the GI50 (M14)?
Answer: 1540 nM

Question: And the LC50 (M14)?
Answer: 6530 nM

Question: And the TGI (M14)?
Answer: 3180 nM

Question: What about the GI50 (MDA-MB-435) of the same molecule?
Answer: 200 nM

Question: What about the LC50 (MDA-MB-435) of the same molecule?
Answer: 740 nM

Question: What about the TGI (MDA-MB-435) of the same molecule?
Answer: 390 nM

Question: And the GI50 (SK-MEL-2)?
Answer: 990 nM

Question: What about the LC50 (SK-MEL-2) of the same molecule?
Answer: 5870 nM

Question: And the TGI (SK-MEL-2)?
Answer: 2420 nM

Question: And the GI50 (SK-MEL-5)?
Answer: 1290 nM

Question: What about the LC50 (SK-MEL-5) of the same molecule?
Answer: 5230 nM

Question: And the TGI (SK-MEL-5)?
Answer: 2600 nM

Question: And the GI50 (OVCAR-3)?
Answer: 250 nM

Question: What about the TGI (OVCAR-3) of the same molecule?
Answer: 638 nM

Question: What about the CC50 (OVCAR-3; [7]) of the same molecule?
Answer: 2980 nM

Question: What about the GI50 (OVCAR-4) of the same molecule?
Answer: 360 nM

Question: And the LC50 (OVCAR-4)?
Answer: 3670 nM

Question: And the TGI (OVCAR-4)?
Answer: 1340 nM

Question: What about the GI50 (OVCAR-5) of the same molecule?
Answer: 2070 nM

Question: And the LC50 (OVCAR-5)?
Answer: 7940 nM

Question: And the TGI (OVCAR-5)?
Answer: 4050 nM

Question: What about the GI50 (OVCAR-8) of the same molecule?
Answer: 490 nM

Question: What about the TGI (OVCAR-8) of the same molecule?
Answer: 2370 nM

Question: What about the CC50 (OVCAR-8; [7]) of the same molecule?
Answer: 9850 nM

Question: What about the GI50 (NCI/ADR-RES) of the same molecule?
Answer: 520 nM

Question: What about the LC50 (concentration killing 50% of cells) (NCI/ADR-RES) of the same molecule?
Answer: > 100000 nM

Question: What about the TGI (NCI/ADR-RES) of the same molecule?
Answer: 3200 nM

Question: What about the GI50 (CAKI-1) of the same molecule?
Answer: 590 nM

Question: And the LC50 (concentration causing 50% net cell kill) (CAKI-1)?
Answer: 9080 nM

Question: What about the TGI (CAKI-1) of the same molecule?
Answer: 2590 nM

Question: And the GI50 (TK-10)?
Answer: 5680 nM

Question: What about the LC50 (concentration killing 50% of cells) (TK-10) of the same molecule?
Answer: 87600 nM

Question: And the TGI (TK-10)?
Answer: 18000 nM

Question: What about the GI50 (MDA-MB-231) of the same molecule?
Answer: 290 nM

Question: And the LC50 (concentration killing 50% of cells) (MDA-MB-231)?
Answer: 4900 nM

Question: What about the TGI (MDA-MB-231) of the same molecule?
Answer: 1410 nM

Question: And the GI50 (BT-549)?
Answer: 2190 nM

Question: And the LC50 (BT-549)?
Answer: 29800 nM

Question: What about the TGI (BT-549) of the same molecule?
Answer: 8380 nM

Question: And the GI50 (MDA-MB-468)?
Answer: 370 nM

Question: What about the LC50 (MDA-MB-468) of the same molecule?
Answer: 4390 nM

Question: And the TGI (MDA-MB-468)?
Answer: 1420 nM

Question: And the GI50 [1]?
Answer: 250 nM

Question: And the GI50 [2]?
Answer: 1810 nM

Question: And the GI50 [3]?
Answer: 1080 nM

Question: And the GI50 [4]?
Answer: 1580 nM

Question: What about the GI50 [5] of the same molecule?
Answer: 850 nM

Question: And the GI50 [6]?
Answer: 1090 nM
